# Key:
# Assay type in all cases: ADME, organism-based
# [1] = Volume of distribution at steady state in Sprague-Dawley rat at 2 mg/kg, iv; settings: in vivo, read-out: Vdss
# Procedure, shortened: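 Sprague-Dawley rats dosed intravenously at 2 mg/kg in 100% DMSO. Plasma clearance, steady-state volume of distribution and terminal half-life derived from the plasma concentration-time profile.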
# [2] = Cmax in Sprague-Dawley rat at 10 mg/kg, po after 4 hrs; set-up: dose 10 mg/kg, route oral; settings: in vivo
# Procedure, shortened: (§1)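 Sprague-Dawley rats given one 10 mg/kg oral dose in 1% Tween 80, 2% HPMC, 97% water. Plasma drug levels followed over time, giving Cmax, time to Cmax and AUC. Free concentration derived using the fraction unbound from rapid equilibrium dialysis.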
# [3] = AUC in Sprague-Dawley rat at 10 mg/kg, po; settings: in vivo; procedure, shortened: as §1
# [4] = Oral bioavailability in Sprague-Dawley rat at 10 mg/kg; settings: in vivo
# Rattus norvegicus = test: Free plasma concentration in Sprague-Dawley rat at 10 mg/kg, po after 4 hrs; settings: in vivo; procedure, shortened: as §1
smiles,measurement,setting,value
C[C@](O)(CO)c1ccc(-c2ncc(S(=O)(=O)c3ccc(N)nc3)s2)c(Cl)c1,Vd,[1],0.18 L/kg
same,Cmax,[2],57.6 µM
same,AUC,[3],568 µM·h
same,bioavailability,[4],82%
same,Cp(f),Rattus norvegicus,0.43 µM
